Published values gathered from unrelated publications.
Compare with care: the assays were run in different laboratories.
Ephx2: Bifunctional epoxide hydrolase 2 (Ephx2, Rattus norvegicus, UniProt P80299)
Dihydrofolate reductase: Dihydrofolate reductase (Mycobacterium avium, UniProt O30463)

SMILES	target	read-out	action	method	measurement	value
CN1Cc2c(N)cccc2C(=O)N1C1CCC(=O)NC1=O (stereo not shown)	Cereblon/Ikaros (Homo sapiens, UniProt Q13422+Q96SW2)	protein level	degrader	luciferase	DC50	67.2 nM
O=C(Nc1ccc(-c2ccc3cccnc3c2)cc1)C1CCN(S(=O)(=O)c2ccccc2Cl)CC1	Ephx2	enzyme activity	inhibitor	fluorescence	IC50	8.1 nM
CC[C@H](NC(=O)[C@H](CS(=O)(=O)CC1CC1)N[C@@H](c1ccc(F)cc1)C(F)(F)F)C(=O)C(=O)NC1CC1	Dipeptidyl peptidase 1 (Ctsc, Mus musculus, UniProt P97821)	enzyme activity	inhibitor	fluorescence	IC50	18000 nM
Cc1cc([C@@H](C)Nc2ccccc2C(=O)O)c2nc(N3CCC(F)(F)CC3)c(C#N)c(=O)n2c1	Phosphatidylinositol 3-kinase catalytic subunit type 3 (PIK3C3, Homo sapiens, UniProt Q8NEB9)	enzyme activity	inhibitor	ADP detection	IC50	> 10000 nM
O=C1CC[C@H](N2Cc3cc(N4CCN(CC5CCN(c6ccc([C@@H]7c8ccc(O)cc8CC[C@@H]7c7ccccc7)cc6)CC5)CC4)ccc3C2=O)C(=O)N1	Glucocorticoid receptor (NR3C1, Homo sapiens, UniProt P04150)	ligand displacement		radioligand	IC50	83 nM
CCCOc1nc(N)nc(N)c1OCCCOc1ccccc1CCC(=O)O	Dihydrofolate reductase	enzyme activity	inhibitor		IC50	> 5000 nM
O=c1cc(-c2ccc(O)cc2)oc2c([C@@H]3OC[C@H](O)[C@H](O)[C@H]3O)c(O)c([C@@H]3O[C@H](CO)[C@@H](O)[C@H](O)[C@H]3O)c(O)c12	Calcium/calmodulin-dependent protein kinase type II subunit beta (CAMK2B, Homo sapiens, UniProt Q13554)	enzyme activity	inhibitor		IC50	157000 nM
O=C(Nc1ccc(-c2ccnc3ccccc23)cc1)C1CCN(S(=O)(=O)c2ccccc2Cl)CC1	Ephx2	enzyme activity	inhibitor	fluorescence	IC50	0.7 nM
O=C(C=Cc1ccccc1)Nc1cc(-c2ccnc(N3CCC(O)CC3)c2)ccn1	Estrogen receptor (ESR1, Homo sapiens, UniProt P03372)	binding		SPR	Kd	1280 nM
Nc1nc(N)c(OCCCOc2ccccc2CCC(=O)O)c(-c2ccc(C(F)(F)F)cc2)n1	Dihydrofolate reductase	enzyme activity	inhibitor		IC50	67 nM
